Experimental data published in ChEMBL document CHEMBL1268850, “Search for antifungal compounds from the wood of durable tropical trees” (2010).
Converted amounts (≈) assume the structure as drawn.

Columns and labels:
Microsporum canis [1] = experiment: Antifungal activity against Microsporum canis LMGO 02 after 5 days microdilution technique; assay type: functional; details: LMGO 02, 120 h
Method in brief: (§1)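 Dermatophytes were maintained on potato dextrose agar and subcultured 5 days at 28 °C before testing. Microdilution followed CLSI M38-A, with extracts at 500 to 0.98 µg/mL and pure compounds at 256 to 0.5 µg/mL. Fluconazole and itraconazole were the references. Plates were incubated at 32 °C and read after 5 days. MIC is the lowest concentration preventing visible growth, in triplicate.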

Nannizzia gypsea [2] = experiment: Antifungal activity against Microsporum gypseum LMGO 533 after 5 days microdilution technique; assay type: functional; details: LMGO 533, 120 h; method in brief: as §1
Candida albicans [3] = experiment: Antifungal activity against Candida albicans ATCC 10231 after 2 days microdilution technique; details: ATCC 10231, 48 h
[4] = tested on: Trichophyton mentagrophytes; experiment: Antifungal activity against Trichophyton mentagrophytes LMGO 09 after 5 days microdilution technique; assay type: functional; details: LMGO 09, 120 h; method in brief: as §1
Pichia kudriavzevii [5] = experiment: Antifungal activity against Candida krusei LMGO 174 after 2 days microdilution technique; details: LMGO 174, 48 h
[6] = tested on: Cryptococcus gattii species complex; experiment: Antifungal activity against Cryptococcus gattii LMGO L1 after 2 days microdilution technique; details: LMGO L1, 48 h
Candida parapsilosis [7] = experiment: Antifungal activity against Candida parapsilosis ATCC 22019 after 2 days microdilution technique; details: Lodderomyces parapsilosis, ATCC 22019, 48 h
[8] = tested on: Trichophyton mentagrophytes; experiment: Antifungal activity against Trichophyton mentagrophytes LMGO 1931 after 5 days microdilution technique; assay type: functional; details: LMGO 1931, 120 h; method in brief: as §1
Candida albicans [9] = experiment: Antifungal activity against Candida albicans LMGO 102 after 2 days microdilution technique; details: LMGO 102, 48 h
Nakaseomyces glabratus [10] = experiment: Antifungal activity against Candida glabrata LMGO 44 after 2 days microdilution technique; details: LMGO 44, 48 h
Trichophyton rubrum [11] = experiment: Antifungal activity against Trichophyton rubrum LMGO 06 after 5 days microdilution technique; assay type: functional; details: LMGO 06, 120 h; method in brief: as §1
Trichophyton rubrum [12] = experiment: Antifungal activity against Trichophyton rubrum LMGO 08 after 5 days microdilution technique; assay type: functional; details: LMGO 08, 120 h; method in brief: as §1
Trichophyton rubrum [13] = experiment: Antifungal activity against Trichophyton rubrum LMGO 4218 after 5 days microdilution technique; assay type: functional; details: LMGO 4218, 120 h; method in brief: as §1
Candida parapsilosis [14] = experiment: Antifungal activity against Candida parapsilosis LMGO 05 after 2 days microdilution technique; details: Lodderomyces parapsilosis, LMGO 05, 48 h
Nannizzia gypsea [15] = experiment: Antifungal activity against Microsporum gypseum LMGO 10 after 5 days microdilution technique; assay type: functional; details: LMGO 10, 120 h; method in brief: as §1
Microsporum canis [16] = experiment: Antifungal activity against Microsporum canis LMGO 22 after 5 days microdilution technique; assay type: functional; details: LMGO 22, 120 h; method in brief: as §1
Candida albicans [17] = experiment: Antifungal activity against Candida albicans LMGO 102 after 5 days microdilution technique; assay type: functional; details: LMGO 102, 120 h
Method in brief: (§2)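 Yeasts were kept on potato dextrose agar and subcultured 2 days at 28 °C before testing. Broth microdilution followed CLSI M27-A2. Crude extracts were tested at 500 to 0.98 µg/mL and pure compounds at 256 to 0.5 µg/mL. Fluconazole (64 to 0.125 µg/mL) and itraconazole (16 to 0.031 µg/mL) served as references. Plates were incubated at 32 °C. MIC is the lowest concentration with no visible growth, in triplicate.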

Nakaseomyces glabratus [18] = experiment: Antifungal activity against Candida glabrata LMGO 44 after 5 days microdilution technique; assay type: functional; details: LMGO 44, 120 h; method in brief: as §2
[19] = tested on: Cryptococcus gattii species complex; experiment: Antifungal activity against Cryptococcus gattii LMGO L1 after 5 days microdilution technique; assay type: functional, Cryptococcus bacillisporus; details: LMGO L1, 120 h; method in brief: as §2
Pichia kudriavzevii [20] = experiment: Antifungal activity against Candida krusei LMGO 174 after 5 days microdilution technique; assay type: functional; details: LMGO 174, 120 h; method in brief: as §2
Candida albicans [21] = experiment: Antifungal activity against Candida albicans ATCC 10231 after 5 days microdilution technique; assay type: functional; details: ATCC 10231, 120 h; method in brief: as §2
Candida parapsilosis [22] = experiment: Antifungal activity against Candida parapsilosis ATCC 22019 after 5 days microdilution technique; assay type: functional; details: Lodderomyces parapsilosis, ATCC 22019, 120 h; method in brief: as §2

Row | SMILES | MIC (Microsporum canis [1]) [µg/mL] | MIC (Nannizzia gypsea [2]) [µg/mL] | MIC (Candida albicans [3]) [µg/mL] | MIC [4] [µg/mL] | MIC (Pichia kudriavzevii [5]) [µg/mL] | MIC [6] [µg/mL] | MIC (Candida parapsilosis [7]) [µg/mL] | MIC [8] [µg/mL] | MIC (Candida albicans [9]) [µg/mL] | MIC (Nakaseomyces glabratus [10]) [µg/mL] | MIC (Trichophyton rubrum [11]) [µg/mL] | MIC (Trichophyton rubrum [12]) [µg/mL] | MIC (Trichophyton rubrum [13]) [µg/mL] | MIC (Candida parapsilosis [14]) [µg/mL] | MIC (Nannizzia gypsea [15]) [µg/mL] | MIC (Microsporum canis [16]) [µg/mL] | also measured
1 | C=CCCCCCCCC[C@@H]1C[C@H](C[C@@H](O)CO)C(=O)O1 [RUBRENOLIDE] | 16 (≈ 53.6 µM) | 256 (≈ 858 µM) | 64 (≈ 214 µM) | 8 (≈ 26.8 µM) | 64 (≈ 214 µM) | 256 (≈ 858 µM) | 32 (≈ 107 µM) | 64 (≈ 214 µM) | 16 (≈ 53.6 µM) | 4 (≈ 13.4 µM) | 8 (≈ 26.8 µM) | 8 (≈ 26.8 µM) | 16 (≈ 53.6 µM) | 32 (≈ 107 µM) | 16 (≈ 53.6 µM) | 128 (≈ 429 µM) | –
2 | CCC(C)n1ncn(-c2ccc(N3CCN(c4ccc(OCC5COC(Cn6cncn6)(c6ccc(Cl)cc6Cl)O5)cc4)CC3)cc2)c1=O (centres undefined) [ITRACONAZOLE] | 16 (≈ 22.7 µM) | 0.975 (≈ 1.38 µM) | 0.5 (≈ 0.709 µM) | 0.25 (≈ 0.354 µM) | 16 (≈ 22.7 µM) | 2 (≈ 2.83 µM) | 0.25 (≈ 0.354 µM) | 0.5 (≈ 0.709 µM) | > 16 | 0.5 (≈ 0.709 µM) | 0.125 (≈ 0.177 µM) | 0.125 (≈ 0.177 µM) | 0.5 (≈ 0.709 µM) | 0.25 (≈ 0.354 µM) | 0.25 (≈ 0.354 µM) | 16 (≈ 22.7 µM) | –
3 | OC(Cn1cncn1)(Cn1cncn1)c1ccc(F)cc1F [FLUCONAZOLE] | > 64 | 64 (≈ 209 µM) | – | 16 (≈ 52.2 µM) | – | – | – | 4 (≈ 13.1 µM) | – | – | 4 (≈ 13.1 µM) | 8 (≈ 26.1 µM) | 32 (≈ 104 µM) | 4 (≈ 13.1 µM) | 16 (≈ 52.2 µM) | > 64 | MIC (Candida albicans [17]): 1 µg/mL (≈ 3.27 µM); MIC (Nakaseomyces glabratus [18]): 4 µg/mL (≈ 13.1 µM); MIC [19]: > 64 µg/mL; MIC (Pichia kudriavzevii [20]): 8 µg/mL (≈ 26.1 µM); MIC (Candida albicans [21]): > 64 µg/mL; MIC (Candida parapsilosis [22]): > 64 µg/mL
4 | C#CCCCCCCCC[C@@H]1C[C@H](C[C@@H](O)CO)C(=O)O1 [RUBRYNOLIDE] | 32 (≈ 108 µM) | 32 (≈ 108 µM) | 128 (≈ 432 µM) | 32 (≈ 108 µM) | 64 (≈ 216 µM) | 128 (≈ 432 µM) | 128 (≈ 432 µM) | > 256 | 32 (≈ 108 µM) | 32 (≈ 108 µM) | 32 (≈ 108 µM) | 32 (≈ 108 µM) | 32 (≈ 108 µM) | 128 (≈ 432 µM) | 32 (≈ 108 µM) | 64 (≈ 216 µM) | –
